Assay results collected from several papers.
Target: Calcium/calmodulin-dependent protein kinase kinase 1 (CAMKK1, Homo sapiens, UniProt Q8N5S9)

Structure (SMILES) | test | setting | remaining binding [%]
N[C@@H]1CCN(c2nccc(-c3cnn4ncccc34)n2)C1 | binding | 1 µM | 100
CNCc1ccccc1-c1csc([C@H](C)Nc2nc(C)nc3cc(OC)c(OC)cc23)c1 | cell-free assay, competition with immobilised ligand | 1 µM | 99
F[C@@H]1CCN(c2nccc(-c3cnn4ncccc34)n2)C1 | binding | 1 µM | 100
C[C@@H](c1ccc(-n2cnc3c(N)ncnc32)cc1)N1CCc2nn(C)c(Cc3ccccc3)c2C1=O | binding, competition with immobilised ligand | 0.1 µM | 100
CNC(=O)c1ccc(Nc2ncc(C(F)(F)F)c(NCc3nccnc3N(C)S(C)(=O)=O)n2)cc1 | cell-free assay, competition with immobilised ligand | 0.1 µM | 75
C[C@@H]1CCN(c2nccc(-c3cnn4ncccc34)n2)C1 | binding | 1 µM | 87
O=C(c1ccc(Nc2ncc(Cl)c(-c3cc4ccccc4s3)n2)cc1)N1CCC(N2CCCC2)CC1 | binding, competition with immobilised ligand | 1 µM | 91
CN(C)c1nccc(-c2cnn3ncccc23)n1 | binding | 1 µM | 78
Cc1cc(C)c(-n2ccn3nc(-c4cccnc4)cc23)cc1NC(=O)c1cc(C#N)cc(S(F)(F)(F)(F)F)c1 | cell-free assay, competition with immobilised ligand | 0.1 µM | 93.6
c1cncc(-c2cccc(Nc3nccc(NC4CCCCC4)n3)c2)c1 | binding, competition with immobilised ligand | 10 µM | 68
CNC(=O)[C@@H]1CC[C@@H](n2c(-c3ccc4cnccc4c3)nc3ccc(C(=O)NCc4cccc(C(N)=O)c4)cc32)C1 | binding, competition with immobilised ligand | 1 µM | 94
CS(=O)(=O)NCC[C@H](NC(=O)c1cncc2c1cnn2-c1ccc(F)cc1)c1ccnc(S(C)(=O)=O)c1 | cell-free assay, competition with immobilised ligand | 1 µM | 100
CC1CCCN1c1nccc(-c2cnn3ncccc23)n1 (stereo not shown) | binding | 1 µM | 100
O=C(Nc1cnc(Oc2ccc(F)cc2)nc1)N1CCc2ncccc2[C@@H]1c1ccc(F)cc1 | cell-free assay, competition with immobilised ligand | 1 µM | 92
Cc1cnn2ncc(-c3ccnc(N(C)C)n3)c2c1 | binding | 1 µM | 84
O=C(NCCCN1CCOCC1)c1ccc(Nc2ncc(Cl)c(-c3ccc(Cl)s3)n2)cc1 | binding, competition with immobilised ligand | 1 µM | 73
COc1ncc2cc3ccccc3nc2c1C#N | cell-free assay, competition with immobilised ligand | 5 µM | 87
C=CC(=O)N1CCC(C(=O)NCC(=O)N2CCN(c3nc(-c4cnc(N)nc4C(F)F)nc(N4CCOCC4)n3)CC2)CC1 | binding, competition with immobilised ligand | 1 µM | 96
O=C(O)[C@@H]1[C@@H](Cn2nnc3ccccc3c2=O)CC[C@H]1C(=O)c1ccc(OCCC2CCOCC2)cc1 | cell-free assay, competition with immobilised ligand | 1 µM | 100
CN(CCCC(F)(F)F)c1nccc(-c2cnn3ncccc23)n1 | binding | 1 µM | 100
O=C(NCCCN1CCOCC1)c1ccc(Nc2nccc(-c3cc4ccccc4s3)n2)cc1 | binding, competition with immobilised ligand | 1 µM | 80
O=C(NCC1CCOCC1)c1n[nH]cc1NC(=O)c1c(F)cccc1F | binding, competition with immobilised ligand | 1 µM | 88
